Laboratory results reported in ChEMBL document CHEMBL1795306, “Acyl derivatives of p-aminosulfonamides and dapsone as new inhibitors of the arginine methyltransferase hPRMT1” (Bioorg Med Chem, 2011).
Activity calls are given as the source filed them. The calls are words filed in the database; no cut-off is given here.

Assays:
[1] = target: T1, Protein arginine N-methyltransferase 1 (Homo sapiens, UniProt Q99873); test: Inhibition of human recombinant PRMT1-mediated arginine methylation at 50 uM using nonhistone protein Npl3 substrate by ELISA
Target sequence in this assay (Q99873 whole entry, looked up): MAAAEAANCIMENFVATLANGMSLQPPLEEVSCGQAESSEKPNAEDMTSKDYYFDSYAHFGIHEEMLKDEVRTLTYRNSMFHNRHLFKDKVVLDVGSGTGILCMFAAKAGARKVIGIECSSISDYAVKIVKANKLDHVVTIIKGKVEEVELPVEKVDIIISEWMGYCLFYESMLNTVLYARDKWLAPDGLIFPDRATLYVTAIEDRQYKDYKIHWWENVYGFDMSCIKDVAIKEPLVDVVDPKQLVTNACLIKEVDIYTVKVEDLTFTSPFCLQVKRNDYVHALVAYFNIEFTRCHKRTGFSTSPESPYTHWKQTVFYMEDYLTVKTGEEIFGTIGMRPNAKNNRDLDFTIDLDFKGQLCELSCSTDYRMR

[2] = target: T1, Protein arginine N-methyltransferase 1; test: Inhibition of human recombinant PRMT1-mediated arginine methylation at 10 uM using nonhistone protein Npl3 substrate by ELISA
Target sequence in this assay (Q99873 whole entry, looked up): as above

[3] = target: T2, Histone-lysine N-methyltransferase SETD7 (Homo sapiens) (UniProt Q8WTS6); test: Inhibition of methyl transferase activity of SET7/9 at 50 uM using biotinylated histone H3(1-21) substrate by In-vitro time resolved fluorescence immunosorbent methyltransferase assay
T2 sequence (whole entry): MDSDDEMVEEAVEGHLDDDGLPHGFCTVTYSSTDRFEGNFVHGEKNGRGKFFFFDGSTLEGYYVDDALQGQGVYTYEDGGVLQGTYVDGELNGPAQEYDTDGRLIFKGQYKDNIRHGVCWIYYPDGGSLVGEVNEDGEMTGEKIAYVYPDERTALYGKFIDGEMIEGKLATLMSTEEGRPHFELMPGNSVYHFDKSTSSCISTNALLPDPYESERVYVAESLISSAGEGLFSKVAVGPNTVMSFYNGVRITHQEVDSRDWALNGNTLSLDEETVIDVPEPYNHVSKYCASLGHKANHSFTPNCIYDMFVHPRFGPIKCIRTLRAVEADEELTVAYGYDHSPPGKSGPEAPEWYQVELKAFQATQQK
Summary of the method: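 Biotinylated human histone H3 peptide (aa 1-21, 20 pmol/well) bound to streptavidin plates. Recombinant human GST-Set7/9 preincubated with inhibitor (DMSO) 10 min at 30 °C, then transferred to wells; reaction started with SAM. Methylation detected with rabbit anti-methyl H3K4 antibody and europium-labelled anti-rabbit IgG, read by time-resolved fluorescence (340/615 nm) after enhancement solution.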

[4] = target: T1, Protein arginine N-methyltransferase 1; test: Inhibition of human recombinant PRMT1-mediated arginine methylation using nonhistone protein Npl3 substrate by ELISA
Target sequence in this assay (Q99873 whole entry): as the sequence (Q99873 whole entry, looked up) above

[5] = target: T3, Histone-arginine methyltransferase CARM1 (Mus musculus) (UniProt Q9WVG6); test: Inhibition of mouse FLAG-tagged CARM1-mediated arginine methylation using histone H3(1-31) and [14C]-SAM at 0.01 to 2 mM
T3 sequence (whole entry): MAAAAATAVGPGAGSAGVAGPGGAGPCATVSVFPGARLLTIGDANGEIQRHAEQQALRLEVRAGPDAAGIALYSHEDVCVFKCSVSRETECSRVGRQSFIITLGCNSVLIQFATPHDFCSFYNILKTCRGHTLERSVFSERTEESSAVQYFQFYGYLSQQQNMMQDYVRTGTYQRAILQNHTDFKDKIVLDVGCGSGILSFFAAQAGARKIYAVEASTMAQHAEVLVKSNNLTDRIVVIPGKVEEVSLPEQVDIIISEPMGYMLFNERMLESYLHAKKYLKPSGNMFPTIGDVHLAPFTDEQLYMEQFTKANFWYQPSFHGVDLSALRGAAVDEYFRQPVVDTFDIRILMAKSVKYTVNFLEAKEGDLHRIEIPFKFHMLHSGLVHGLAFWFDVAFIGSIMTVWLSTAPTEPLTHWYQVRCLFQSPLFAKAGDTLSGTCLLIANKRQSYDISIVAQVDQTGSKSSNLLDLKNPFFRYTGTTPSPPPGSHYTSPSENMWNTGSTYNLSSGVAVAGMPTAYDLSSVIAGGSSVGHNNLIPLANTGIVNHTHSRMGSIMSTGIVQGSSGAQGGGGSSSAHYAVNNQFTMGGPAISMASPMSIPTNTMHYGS
Summary of the method: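 Flag-CARM1 (mouse, baculovirus-expressed, 250 nM) with 20 μM recombinant histone H3 and 10 μg/mL BSA in 50 mM Tris-HCl, 0.2 M NaCl, 0.5 mM DTT, pH 8.0, preincubated with inhibitor (0.01–2 mM) 30 min at room temperature, centrifuged; started with 10 μM ¹⁴C-SAM, 15 min at 25 °C. SDS-PAGE, phosphorimager quantitation of H3 radioactivity.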

[6] = Growth inhibition of human MCF7a cells by MTS assay; type: functional
LNCaP [7] = test: Growth inhibition of human LNCAP cells by MTS assay; type: functional
LNCaP [8] = test: Inhibition of androgen dependent transcription in human LNCAP cells assessed as blockade of R1881-induced transcription at 1 to 25 uM by androgen derived MMTV-luciferase reporter gene assay; type: functional, cell-based
Summary of the method: (§1)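 LNCaP cells (2×10^5) grown in RPMI1640/10% FCS, switched to phenol-red-free RPMI1640 with 10% double-stripped FCS, transfected with 500 ng MMTV-Luc (androgen-driven) or TK-Luc (androgen-independent) reporter per well. Six hours later inhibitor or DMSO added, then overnight with or without 10^-10 M R1881; luciferase read. Three experiments in duplicate, mean + SD (n = 6).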

LNCaP [9] = test: Inhibition of thymidine kinase promoter dependent transcription in human LNCAP cells at 1 uM by androgen-nondependent thymidine kinase-luciferase reporter gene assay; type: functional, cell-based; summary of the method: as §1
LNCaP [10] = test: Inhibition of thymidine kinase promoter dependent transcription in human LNCAP cells at 10 uM by androgen-nondependent thymidine kinase-luciferase reporter gene assay; type: functional, cell-based; summary of the method: as §1
LNCaP [11] = test: Inhibition of androgen dependent TMPRSS2 gene transcription in human LNCAP cells by RT-PCR preincubated for 10 mins before 1 nM synthetic androgen R1881 addition; type: functional, cell-based
Summary of the method: (§2)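 LNCaP cells washed with PBS, starved 24 h in phenol-red-free RPMI1640 with 0.5% double-stripped FCS, then treated with inhibitor or DMSO vehicle; 10 min later stimulated overnight with or without 10⁻⁹ M R1881. DNase I-treated Trizol RNA reverse transcribed; target mRNA quantified by SYBR green I quantitative PCR with ROX passive reference.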

LNCaP [12] = test: Inhibition of androgen dependent ELK4 gene transcription in human LNCAP cells by RT-PCR preincubated for 10 mins before 1 nM synthetic androgen R1881 addition; type: functional, cell-based; summary of the method: as §2
LNCaP [13] = test: Inhibition of androgen dependent IGF1-R gene transcription in human LNCAP cells by RT-PCR preincubated for 10 mins before 1 nM synthetic androgen R1881 addition; type: functional, cell-based; summary of the method: as §2
LNCaP [14] = test: Inhibition of androgen dependent NKX3.1 gene transcription in human LNCAP cells by RT-PCR preincubated for 10 mins before 1 nM synthetic androgen R1881 addition; type: functional, cell-based; summary of the method: as §2
LNCaP [15] = test: Inhibition of androgen dependent CXCR4 gene transcription in human LNCAP cells by RT-PCR preincubated for 10 mins before 1 nM synthetic androgen R1881 addition; type: functional, cell-based; summary of the method: as §2
LNCaP [16] = test: Inhibition of androgen dependent MAK gene transcription in human LNCAP cells by RT-PCR preincubated for 10 mins before 1 nM synthetic androgen R1881 addition; type: functional, cell-based; summary of the method: as §2
LNCaP [17] = test: Inhibition of androgen dependent MAF gene transcription in human LNCAP cells by RT-PCR preincubated for 10 mins before 1 nM synthetic androgen R1881 addition; type: functional, cell-based; summary of the method: as §2
LNCaP [18] = test: Inhibition of androgen dependent […] gene transcription in human LNCAP cells by RT-PCR preincubated for 10 mins before 1 nM synthetic androgen R1881 addition; type: functional, cell-based; summary of the method: as §2
LNCaP [19] = test: Inhibition of androgen dependent PER1 gene transcription in human LNCAP cells by RT-PCR preincubated for 10 mins before 1 nM synthetic androgen R1881 addition; type: functional, cell-based; summary of the method: as §2
LNCaP [20] = test: Inhibition of androgen dependent GREB1 gene transcription in human LNCAP cells by RT-PCR preincubated for 10 mins before 1 nM synthetic androgen R1881 addition; type: functional, cell-based; summary of the method: as §2
LNCaP [21] = test: Inhibition of androgen dependent FKBP5 gene transcription in human LNCAP cells by RT-PCR preincubated for 10 mins before 1 nM synthetic androgen R1881 addition; type: functional, cell-based; summary of the method: as §2
LNCaP [22] = test: Inhibition of androgen-independent GAPDH gene transcription in human LNCAP cells by RT-PCR preincubated for 10 mins before 1 nM synthetic androgen R1881 addition; type: functional, cell-based; summary of the method: as §2
LNCaP [23] = test: Inhibition of androgen dependent transcription in human LNCAP cells assessed as blockade of R1881-induced transcription at 25 uM by androgen derived MMTV-luciferase reporter gene assay; type: functional, cell-based; summary of the method: as §1

## Nc1ccc(C(=O)NCc2ccccc2)cc1
[1]
  inhibition: 47%

## Nc1ccc(S(=O)(=O)c2ccc(NC(=O)Cc3ccccc3)cc2)cc1
[2]
  inhibition: 35.3%
[1]
  inhibition: 41.2%
[3]
  inhibition: < 5%

## CCC(=O)Nc1ccc(S(=O)(=O)c2ccc(N)cc2)cc1
[2]
  inhibition: 23.5%
[1]
  inhibition: 70.6%

## O=S(=O)(NCCc1ccccc1)c1ccc(NS(=O)(=O)c2ccc(Cl)cc2)cc1
[4]
  IC50: 5 µM
[5]
  inhibition: inactive
[3]
  inhibition: 58%

## CCCC(=O)Nc1ccc(S(=O)(=O)c2ccc(NC(=O)CCC)cc2)cc1
[2]
  inhibition: 14.7%
[1]
  inhibition: 44.1%

## Nc1ccc(S(=O)(=O)NCc2ccccc2)cc1
[2]
  inhibition: 22%
[1]
  inhibition: 28%

## CCC(=O)Nc1ccc(S(=O)(=O)c2ccc(NC(=O)CC)cc2)cc1
[1]
  inhibition: < 5%

## O=C(CCl)Nc1ccc(S(=O)(=O)c2ccc(NC(=O)CCl)cc2)cc1
[4]
  IC50: 1.5 µM
[6]
  GI50: 1.97 µM
[5]
  inhibition: inactive
[3]
  inhibition: < 5%
LNCaP [7]
  GI50: 4.49 µM
LNCaP [8]
  inhibition: Active
LNCaP [9]
  inhibition: inactive
LNCaP [10]
  inhibition: inactive
LNCaP [11]
  inhibition: Active
LNCaP [12]
  inhibition: Active
LNCaP [13]
  inhibition: Active
LNCaP [14]
  inhibition: Active
LNCaP [15]
  inhibition: Active
LNCaP [16]
  inhibition: Active
LNCaP [17]
  inhibition: Active
LNCaP [18]
  inhibition: Active
LNCaP [19]
  inhibition: Active
LNCaP [20]
  inhibition: Active
LNCaP [21]
  inhibition: Active
LNCaP [22]
  inhibition: inactive

## Nc1ccc(S(=O)(=O)c2ccc(NC(=O)NCc3ccccc3)cc2)cc1
[2]
  inhibition: < 5%
[1]
  inhibition: 13.6%

## O=C(Nc1ccc(S(=O)(=O)NCCc2ccccc2)cc1)c1ccc(-c2ccccc2)cc1
[2]
  inhibition: 39%
[1]
  inhibition: 42%

## Nc1ccc(C(=O)Nc2ccc(S(=O)(=O)NCCc3ccccc3)cc2)cc1
[2]
  inhibition: 40%
[1]
  inhibition: 40%

## O=C(Nc1ccc(S(=O)(=O)NCCc2ccccc2)cc1)c1ccc(Cl)c(Cl)c1
[6]
  GI50: 52.2 µM
[3]
  inhibition: 37%
LNCaP [23]
  inhibition: Active
